Results from ChEMBL document CHEMBL5108057, “Development of MAO-A and 5-HT2AR Dual Inhibitors with Improved Antidepressant Activity” (J Med Chem, 2022).
Active and inactive are the calls of the source. The rule behind the calls is not given here.

What was measured:
Mus musculus [1] = test: Antidepressant activity in reserpine-induced ICR mouse model assessed as increase in total distance traveled at 10 to 20 mg/kg pretreated with reserpine for 3 days followed by compound addition for 1 week by open field test; assay type: functional, organism-based; conditions: dose 10-20 mg/kg, time 1.0 weeks
Method in brief: (§1)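 Body weight was recorded daily. OFT: 5 min session scoring distance, speed, rearing and dejection. FST and TST: 6 min, with immobility scored over the last 4 min. Mean ± SD, n = 6; one-way ANOVA and t-test.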

[2] = Tmax in Sprague-Dawley rat at 10 mg/kg, IG measured upto 1440 mins by LC-MS/MS analysis; assay type: ADME, organism-based; conditions: in vivo, po
[3] = AUC(0 to infinity) in Sprague-Dawley rat at 10 mg/kg, IG measured upto 1440 mins by LC-MS/MS analysis; assay type: ADME, organism-based; parameters: time < 1440 min, dose 10 mg/kg, route ig; conditions: in vivo, po
Mus musculus [4] = test: Antidepressant activity in reserpine-induced mouse assessed as downregulation of 5-HT2AR expression at 10 to 20 mg/kg pretreated with reserpine for 3 days followed by compound addition on day 4 to 10 by Western blot analysis; assay type: functional, organism-based; conditions: dose 10-20 mg/kg, time 6.0 day
Method in brief: (§2)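 Whole-brain protein was quantified by BCA and diluted to 3 mg/mL, then run on 4−20% SDS-PAGE and blotted. Primary antibody at 4 °C overnight, secondary 1 h at room temperature. 5-HT1AR and 5-HT2AR levels are relative; mean ± SD, n = 3.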

Mus musculus [5] = test: Antidepressant activity in chronic unpredictable mild stress ICR mouse model assessed as decrease in immobility time at 10 to 20 mg/kg measured after 2 weeks by tail suspension test; assay type: functional, organism-based; conditions: dose 10-20 mg/kg
Method in brief: (§3)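 ICR mice received CUMS for 4 weeks: 11 stressors given randomly twice daily, 42 days in total. OFT: 5 min session scoring distance, speed, rearing and dejection. FST/TST: 6 min, with immobility scored over the last 4 min. Sucrose preference test was also run. Mean ± SD, n = 6.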

Danio rerio [6] = species: Danio rerio; test: Antidepressant activity in reserpine-induced zebrafish AB depression model assessed as decrease in immobility time at 0.1 to 1 uM pretreated for 40 mins with reserpine followed by compound addition and measured for 7 days by open field test; assay type: functional, organism-based; conditions: dose 0.1-1 µM, time 7.0 day
Method in brief: (§4)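 Zebrafish were exposed to 10 mg/L reserpine for 40 min. Compound (0.1, 0.5, 1 μM) or fluoxetine (1 μM) was given 24 h later for 7 days. Fish kept at 28.5 °C on a 14 h light/10 h dark cycle. Open-field and novel tank tests were video-tracked for distance, velocity, immobility and time in the top. Mean ± SD, n = 6.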

Danio rerio [7] = species: Danio rerio; test: Antidepressant activity in reserpine-induced zebrafish AB depression model assessed as increase in distance traveled at 0.1 to 1 uM pretreated for 40 mins with reserpine followed by compound addition and measured for 7 days by open field test; assay type: functional, organism-based; conditions: dose 0.1-1 µM, time 7.0 day; method in brief: as §4
Mus musculus [8] = test: Antidepressant activity in reserpine-induced mouse assessed as increase in 5-HT1AR expression at 10 to 20 mg/kg pretreated with reserpine for 3 days followed by compound addition on day 4 to 10 by Western blot analysis; assay type: functional, organism-based; conditions: dose 10-20 mg/kg, time 6.0 day; method in brief: as §2
Mus musculus [9] = test: Antidepressant activity in reserpine-induced ICR mouse model assessed as increase the number of rearing at 10 to 20 mg/kg pretreated with reserpine for 3 days followed by compound addition on day 4 to 10 by open field test; assay type: functional, organism-based; conditions: dose 10-20 mg/kg, time 6.0 day; method in brief: as §1
Mus musculus [10] = test: Antidepressant activity in chronic unpredictable mild stress ICR mouse model assessed as decrease in immobility time at 10 to 20 mg/kg measured after 2 weeks by forced swimming test; assay type: functional, organism-based; conditions: dose 10-20 mg/kg; method in brief: as §3
[11] = Cytotoxicity against rat PC-12 cells assessed as reduction in cell growth measured after 48 hrs by MTT assay; assay type: toxicity, cell-based
Method in brief: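 MTT assay: PC12, SH-SY5Y or L02 cells at 5.0 × 10^3 per well were grown for 24 h, treated with compound dilutions from 10 mM DMSO stocks, and cultured 48 h. MTT was then added for 4 h at 37 °C, formazan dissolved in DMSO, and absorbance read at 570 nm. Viability is relative to blank control; IC50 from three repeats. Media contained 10% FBS.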

[12] = Half life in Sprague-Dawley rat at 10 mg/kg, IG measured upto 1440 mins by LC-MS/MS analysis; assay type: ADME, organism-based; conditions: in vivo, po
[13] = Cmax in Sprague-Dawley rat at 10 mg/kg, IG measured upto 1440 mins by LC-MS/MS analysis; assay type: ADME, organism-based; parameters: time < 1440 min, dose 10 mg/kg, route ig; conditions: in vivo, po
[14] = AUC(0 to 24 hrs) in Sprague-Dawley rat at 2 mg/kg, iv measured upto 1440 mins by LC-MS/MS analysis; assay type: ADME, organism-based; parameters: dose 2 mg/kg, time < 1440 min, route iv; conditions: in vivo
Mus musculus [15] = test: Antidepressant activity in reserpine-induced ICR mouse model assessed as improvement in depression like behavior at 10 mg/kg pretreated with reserpine for 3 days followed by compound addition for 1 week by open field test; assay type: functional, organism-based; conditions: time 1.0 weeks; method in brief: as §1
[16] = Bioavailability in Sprague-Dawley rat at 2 mg/kg, iv measured upto 1440 mins by LC-MS/MS analysis; assay type: ADME, organism-based; conditions: in vivo
Mus musculus [17] = test: Antidepressant activity in chronic unpredictable mild stress ICR mouse model assessed as increase in gluco-phagy at 10 to 20 mg/kg measured after 2 weeks by sugar preference test; assay type: functional, organism-based; conditions: dose 10-20 mg/kg; method in brief: as §3
[18] = Toxicity in mouse assessed as toxic effect on spleen at 10 to 20 mg/kg by H and E staining based assay; assay type: organism-based; conditions: in vivo, dose 10-20 mg/kg
Method in brief: (§5)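 Mice given compound at 10 or 20 mg/kg, with fluoxetine 20 mg/kg as comparator. Paraffin tissue sections of 4 μm were cut. Staining: hematoxylin 5 min, 75% HCl-ethanol differentiation 30 s, eosin 2 min. Organs (liver, kidney, lung, heart, spleen) examined at ×400; hippocampus (CA1, CA3, DG) at ×200.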

Mus musculus [19] = test: Antidepressant activity in reserpine-induced mouse hippocampal tissue model assessed as increase in 5-HT level at 10 to 20 mg/kg pretreated with reserpine for 3 days followed by compound addition on day 4 to 10 by HPLC analysis; assay type: functional; conditions: dose 10-20 mg/kg; time 6 day
[20] = Clearance in Sprague-Dawley rat at 2 mg/kg, iv measured upto 1440 mins by LC-MS/MS analysis; assay type: ADME, organism-based; conditions: in vivo
[21] = Toxicity in mouse assessed as toxic effect on liver at 10 to 20 mg/kg by H and E staining based assay; assay type: organism-based; conditions: in vivo, dose 10-20 mg/kg; method in brief: as §5
Mus musculus [22] = test: Antidepressant activity in reserpine-induced ICR mouse model assessed as increase in movement speed at 10 to 20 mg/kg pretreated with reserpine for 3 days followed by compound addition for 1 week by open field test; assay type: functional, organism-based; conditions: dose 10-20 mg/kg, time 1.0 weeks; method in brief: as §1
Danio rerio [23] = species: Danio rerio; test: Antidepressant activity in reserpine-induced zebrafish AB depression model assessed as increase in exploratory ability at 0.1 to 1 uM pretreated for 40 mins with reserpine followed by compound addition and measured for 7 days by novel tank test; assay type: functional, organism-based; conditions: dose 0.1-1 µM, time 7.0 day; method in brief: as §4
[24] = MRT infinity in Sprague-Dawley rat at 10 mg/kg, IG measured upto 1440 mins by LC-MS/MS analysis; assay type: ADME, organism-based; conditions: in vivo, po
[25] = Inhibition of 5-HT2AR mRNA expression in zebra fish AB assessed as fold decrease in 2 delta delta CT level at 1 uM by RT-qPCR method relative to control; assay type: functional, Danio rerio
Method in brief: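 Total RNA from zebrafish was extracted with Trizol and reverse-transcribed with MMLV. SYBR Green qPCR: 95 °C 2 min; 40 cycles of 95, 60 and 72 °C, 30 s each; then 72 °C for 5 min. 5-HT2AR was normalized to GAPDH by the 2^−ΔΔCT method; mean ± SD, n = 3.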

O=C1c2ccccc2-c2nccc3cc(OCCCCCN4CCN(c5ccccc5F)CC4)cc1c23
Activity (Mus musculus [1]): Active
Tmax [2]: 1.33 h
AUC(0-inf) [3]: 504 ng·h/mL
Activity (Mus musculus [4]): Active
Activity (Mus musculus [5]): Active
Activity (Danio rerio [6]): Active
Activity (Danio rerio [7]): Active
Activity (Mus musculus [8]): Active
Activity (Mus musculus [9]): Active
Activity (Mus musculus [10]): Active
IC50 at 48 h [11]: > 10 µM
half-life [12]: 5.22 h
Cmax [13]: 99.7 ng/mL
AUC(0-t) at 24 h [14]: 2230 ng·h/mL
Activity (Mus musculus [15]): Active
bioavailability [16]: 4.4%
Activity (Mus musculus [17]): Active
Activity [18]: Non-Toxic
Activity (Mus musculus [19]): 579.92 ng/mL
clearance [20]: 14.5 mL/min/kg
Activity [21]: Non-Toxic
Activity (Mus musculus [22]): Active
Activity (Danio rerio [23]): Active
MRT inf [24]: 4.94 h
fold change (FC) [25]: 0.014
